Results taken from ChEMBL document CHEMBL1157313, “Metabolites from the marine-derived fungus Chromocleista sp. isolated from a deep-water sediment sample collected in the Gulf of Mexico” (2006).
Values after ≈ are worked out from the molar mass of the structure shown. Active and inactive are the calls of the source. The calls are words filed in the database; no cut-off is given here.

Experiments:
PANC-1 = assay: Cytotoxicity against human PANC1 cells at 5 ug/mL after 72 hrs by MTT assay; format: functional, cell-based
In short: (§1)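 Cells exposed to compound at 5 µg/mL for 72 h in 96-well format; viability read spectrophotometrically with MTT.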

NCI/ADR-RES = assay: Cytotoxicity against human NCI-ADR-RES cells at 5 ug/mL after 72 hrs by MTT assay; format: functional, cell-based; in short: as §1
A549 = assay: Cytotoxicity against human A549 cells at 5 ug/mL after 72 hrs by MTT assay; format: functional, cell-based; in short: as §1
Staphylococcus aureus = assay: Antibacterial activity against Staphylococcus aureus ATCC 29213 at 50 ug/mL after 18 hrs by broth microdilution technique; format: functional, organism-based
In short: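 MIC by standard broth microdilution in cation-supplemented Mueller-Hinton broth; plates incubated 18 h at 37 °C; tested at 50 µg/mL.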

P388 = assay: Cytotoxicity against mouse P388 cells at 5 ug/mL after 45 hrs by MTT assay; format: functional, cell-based
In short: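 Murine leukemia cells incubated 45 h with compound at 5 µg/mL in 96-well plates; cytotoxicity read spectrophotometrically using MTT.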

Candida albicans [1] = assay: Antifungal activity against Candida albicans ATCC 44506 after 18 hrs by broth microdilution method; format: functional; details: ATCC 44506, 18 h
In short: (§2)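 MIC by standard broth microdilution with Sabouraud dextrose broth as growth medium; plates incubated 18 h at 37 °C.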

Candida albicans [2] = assay: Antifungal activity against Candida albicans ATCC 44506 up to 50 ug/mL after 18 hrs by broth microdilution method; format: functional, organism-based; in short: as §2

MIC (Candida albicans [1])	SMILES	Activity (PANC-1)	Activity (NCI/ADR-RES)	Activity (A549)	Activity (Staphylococcus aureus)	Activity (P388)	Activity (Candida albicans [2])
25 µg/mL (≈ 108 µM)	O=C1C(O)=C(c2ccc(O)cc2)[C@@H]2CCCN12	inactive	inactive	inactive	inactive	inactive	
	O=C1[C@H](Cc2ccccc2)NC(=O)[C@@]2(O)CCCN12	inactive	inactive	inactive	inactive	inactive	inactive
	O=C1[C@H](Cc2ccccc2)NC(=O)[C@]2(O)CCCN12	inactive	inactive	inactive	inactive	inactive	inactive
	O=C1N[C@@H](Cc2ccccc2)C(=O)N2CCC=C12	inactive	inactive	inactive	inactive	inactive	inactive
